Test results: ChEMBL document CHEMBL1144123, “Activity of triterpenoid glycosides from the root bark of Mussaenda macrophylla against two oral pathogens” (1999)
Converted amounts (≈) assume the structure as drawn. The source made the active and inactive calls. The calls are words filed in the database; no cut-off is given here.

Key:
[1] = test system: Porphyromonas gingivalis; assay: Antibacterial activity against Porphyromonas gingivalis after 48 hrs by microtiter plate method; assay type: functional
Method in brief: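 Broth microdilution in trypticase soy broth-yeast extract with 0.05% cysteine hydrochloride, menadione (0.02 μg/mL), hemin (5 μg/mL) and 0.02% potassium nitrate. Inoculum 5 × 10^5 CFU/mL; serially diluted test agent, triplicates per concentration. Incubated anaerobically (10% H₂, 5% CO₂, 85% N₂), 37 °C, 48 h. Turbidity read at 650 nm; MIC = lowest concentration keeping absorbance <0.05.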

[2] = test system: Streptococcus mutans; assay: Antibacterial activity against Streptococcus mutans after 48 hrs by microtiter plate method; assay type: functional
Method in brief: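 Brain-heart infusion broth, inoculum 5 × 10^6 CFU/mL, serial dilutions of test agent in triplicate per concentration, 37 °C for 48 h. Controls were inoculated medium without test agent; blanks were uninoculated medium. Growth read spectrophotometrically at 650 nm; MIC taken as minimum concentration limiting turbidity to <0.05 absorbance.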

MIC [1] [µg/mL]	MIC [2] [µg/mL]	Structure (SMILES)	Activity [1]
312 (≈ 384 µM)	> 1250	C[C@@H]1O[C@@H](OC(=O)[C@]23CCC(C)(C)C[C@H]2C2=CC[C@@H]4[C@@]5(C)C[C@H](O)[C@H](O[C@@H]6O[C@H](CO)[C@@H](O)[C@H](O)[C@H]6O)C(C)(C)[C@@H]5[C@H](O)C[C@@]4(C)[C@]2(C)C[C@H]3O)[C@H](O)[C@H](O)[C@H]1O	–
0.312 (≈ 0.617 µM)	0.312 (≈ 0.617 µM)	N=C(NCCCCCCNC(=N)NC(=N)Nc1ccc(Cl)cc1)NC(=N)Nc1ccc(Cl)cc1 [CHLORHEXIDINE]	–
78 (≈ 94.1 µM)	> 1250	C[C@@H]1O[C@@H](OC(=O)[C@]23CCC(C)(C)C[C@H]2C2=CC[C@@H]4[C@@]5(C)C[C@H](O)[C@H](O[C@@H]6O[C@H](CO)[C@@H](O)[C@H](O)[C@H]6O)[C@@](C)(CO)[C@@H]5[C@H](O)C[C@@]4(C)[C@]2(C)C[C@H]3O)[C@H](O)[C@H](O)[C@H]1O	–
312 (≈ 468 µM)	> 1250	CC1(C)CC[C@]2(C(=O)O[C@@H]3O[C@H](CO)[C@@H](O)[C@H](O)[C@H]3O)[C@H](O)C[C@]3(C)C(=CC[C@@H]4[C@@]5(C)C[C@H](O)[C@H](O)C(C)(C)[C@@H]5[C@H](O)C[C@]43C)[C@@H]2C1	–
156 (≈ 125 µM)	> 1250	C/C(=C\C=C\[C@@H](C)[C@H]1CC[C@@]2(C)[C@@H]3CC[C@H]4C(C)(C)[C@@H](O[C@H]5O[C@@H](CO)[C@H](O)[C@@H](O[C@@H]6O[C@H](CO)[C@@H](O)[C@H](O)[C@H]6O)[C@@H]5O[C@@H]5O[C@H](CO[C@H]6O[C@@H](CO)[C@H](O)[C@@H](O)[C@@H]6O)[C@@H](O)[C@H](O)[C@H]5O[C@@H]5O[C@@H](C)[C@H](O)[C@@H](O)[C@H]5O)CC[C@@]45C[C@@]35CC[C@]12C)C(=O)O	–

The next lines start with the molecule.

Structure (SMILES)	MIC [1] [µg/mL]	MIC [2] [µg/mL]	Activity [1]
O=c1c(O)c(-c2ccc(O)cc2)oc2cc(O)cc(O)c12	–	–	Active
COc1cc(O)c2c(=O)c(O)c(-c3ccc(O)cc3)oc2c1	–	–	Active
CC(=O)O[C@H]1CC[C@]2(C)[C@H]3CC=C4[C@@H]5CC(C)(C)CC[C@]5(C(=O)O)CC[C@@]4(C)[C@]3(C)CC[C@H]2C1(C)C [ACETYL OLEANOLIC ACID]	39 (≈ 78.2 µM)	> 1250	–
CC(=O)O[C@H]1CC[C@]2(C)[C@H]3CC=C4[C@@H]5CC(C)(C)CC[C@]5(C)CC[C@@]4(C)[C@]3(C)C[C@@H](O)[C@H]2C1(C)C	78 (≈ 161 µM)	> 1250	–
CC1(C)CC[C@]2(C(=O)O)CC[C@]3(C)C(=CC[C@@H]4[C@@]5(C)CC[C@H](O)C(C)(C)[C@@H]5CC[C@]43C)[C@@H]2C1 [OLEANOLIC_ACID]	625 (≈ 1370 µM)	–	–
O=c1c(O)c(-c2cc(O)c(O)c(O)c2)oc2cc(O)cc(O)c12	–	–	Active
